Key:
MOLM-13 = assay: Antiproliferation activity against human MOLM13 cells expressing FLT3 mutation assessed as cell viability after 72 hrs by MTS method; type: functional; conditions: MOLM-13, 72 h
[1] = biological target: T1, Receptor-type tyrosine-protein kinase FLT3 (Homo sapiens, UniProt P36888); assay: Inhibition of GST-tagged FLT3 expressing wild type kinase domain expressed in Sf9 insect cells after 4 hrs by Kinase-Glo assay
T1 sequence (P36888 whole entry): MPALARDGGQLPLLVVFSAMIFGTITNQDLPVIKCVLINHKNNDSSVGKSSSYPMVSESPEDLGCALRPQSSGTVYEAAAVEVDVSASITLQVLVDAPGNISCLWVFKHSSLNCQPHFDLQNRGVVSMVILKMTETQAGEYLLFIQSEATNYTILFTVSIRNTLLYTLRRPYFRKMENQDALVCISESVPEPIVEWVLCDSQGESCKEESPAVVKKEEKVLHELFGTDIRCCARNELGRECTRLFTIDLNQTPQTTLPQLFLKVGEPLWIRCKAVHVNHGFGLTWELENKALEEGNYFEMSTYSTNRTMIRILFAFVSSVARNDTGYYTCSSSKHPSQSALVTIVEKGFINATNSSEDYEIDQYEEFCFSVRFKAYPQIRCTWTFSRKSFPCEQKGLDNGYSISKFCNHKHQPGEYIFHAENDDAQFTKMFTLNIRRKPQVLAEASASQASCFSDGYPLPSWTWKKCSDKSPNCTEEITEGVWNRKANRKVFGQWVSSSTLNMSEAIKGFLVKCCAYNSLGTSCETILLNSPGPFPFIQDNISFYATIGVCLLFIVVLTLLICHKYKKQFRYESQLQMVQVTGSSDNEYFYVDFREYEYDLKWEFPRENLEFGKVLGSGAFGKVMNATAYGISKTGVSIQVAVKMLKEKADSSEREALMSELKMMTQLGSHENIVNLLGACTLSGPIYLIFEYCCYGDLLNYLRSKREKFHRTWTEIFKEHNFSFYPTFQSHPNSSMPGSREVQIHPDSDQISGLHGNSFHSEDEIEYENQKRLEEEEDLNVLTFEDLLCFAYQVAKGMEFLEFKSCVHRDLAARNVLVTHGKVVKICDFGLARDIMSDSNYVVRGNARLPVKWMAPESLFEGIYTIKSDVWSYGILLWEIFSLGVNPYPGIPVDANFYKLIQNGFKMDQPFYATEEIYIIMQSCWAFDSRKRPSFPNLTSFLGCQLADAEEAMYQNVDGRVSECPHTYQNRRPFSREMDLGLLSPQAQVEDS

Aurora kinase A = biological target: T2, Aurora kinase A (Homo sapiens, UniProt O14965); assay: Inhibition of recombinant GST-tagged Aurora A expressed in Sf9 insect cells after 90 mins by Kinase-Glo assay
T2 sequence (O14965 whole entry): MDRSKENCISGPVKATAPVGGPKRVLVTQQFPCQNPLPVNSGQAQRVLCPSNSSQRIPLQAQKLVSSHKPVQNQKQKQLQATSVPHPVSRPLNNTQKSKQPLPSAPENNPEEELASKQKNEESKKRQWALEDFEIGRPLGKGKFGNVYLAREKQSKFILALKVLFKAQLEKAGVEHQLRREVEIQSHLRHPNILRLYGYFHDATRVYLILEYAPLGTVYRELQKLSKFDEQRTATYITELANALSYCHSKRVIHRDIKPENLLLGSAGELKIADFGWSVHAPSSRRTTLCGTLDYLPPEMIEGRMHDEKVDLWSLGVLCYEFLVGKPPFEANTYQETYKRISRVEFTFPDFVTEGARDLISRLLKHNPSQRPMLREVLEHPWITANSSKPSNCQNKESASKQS
Summary of the method: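 GST-Aurora A kinase domain (S123–S401, 150 ng) from Sf9 cells. Buffer was 50 mM Tris-HCl pH 7.4 with 10 mM NaCl, 10 mM MgCl2, 0.01% BSA and 1 mM DTT. Kinase-Glo Plus was added for 20 min at 25 °C before the luminescence read.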

[2] = biological target: T3, Vascular endothelial growth factor receptor 2 (Homo sapiens, UniProt P35968); assay: Inhibition of recombinant GST-tagged VEGFR2 expressed in Sf9 insect cells after 120 mins by Kinase-Glo assay; type: cell-based
T3 sequence (P35968 whole entry): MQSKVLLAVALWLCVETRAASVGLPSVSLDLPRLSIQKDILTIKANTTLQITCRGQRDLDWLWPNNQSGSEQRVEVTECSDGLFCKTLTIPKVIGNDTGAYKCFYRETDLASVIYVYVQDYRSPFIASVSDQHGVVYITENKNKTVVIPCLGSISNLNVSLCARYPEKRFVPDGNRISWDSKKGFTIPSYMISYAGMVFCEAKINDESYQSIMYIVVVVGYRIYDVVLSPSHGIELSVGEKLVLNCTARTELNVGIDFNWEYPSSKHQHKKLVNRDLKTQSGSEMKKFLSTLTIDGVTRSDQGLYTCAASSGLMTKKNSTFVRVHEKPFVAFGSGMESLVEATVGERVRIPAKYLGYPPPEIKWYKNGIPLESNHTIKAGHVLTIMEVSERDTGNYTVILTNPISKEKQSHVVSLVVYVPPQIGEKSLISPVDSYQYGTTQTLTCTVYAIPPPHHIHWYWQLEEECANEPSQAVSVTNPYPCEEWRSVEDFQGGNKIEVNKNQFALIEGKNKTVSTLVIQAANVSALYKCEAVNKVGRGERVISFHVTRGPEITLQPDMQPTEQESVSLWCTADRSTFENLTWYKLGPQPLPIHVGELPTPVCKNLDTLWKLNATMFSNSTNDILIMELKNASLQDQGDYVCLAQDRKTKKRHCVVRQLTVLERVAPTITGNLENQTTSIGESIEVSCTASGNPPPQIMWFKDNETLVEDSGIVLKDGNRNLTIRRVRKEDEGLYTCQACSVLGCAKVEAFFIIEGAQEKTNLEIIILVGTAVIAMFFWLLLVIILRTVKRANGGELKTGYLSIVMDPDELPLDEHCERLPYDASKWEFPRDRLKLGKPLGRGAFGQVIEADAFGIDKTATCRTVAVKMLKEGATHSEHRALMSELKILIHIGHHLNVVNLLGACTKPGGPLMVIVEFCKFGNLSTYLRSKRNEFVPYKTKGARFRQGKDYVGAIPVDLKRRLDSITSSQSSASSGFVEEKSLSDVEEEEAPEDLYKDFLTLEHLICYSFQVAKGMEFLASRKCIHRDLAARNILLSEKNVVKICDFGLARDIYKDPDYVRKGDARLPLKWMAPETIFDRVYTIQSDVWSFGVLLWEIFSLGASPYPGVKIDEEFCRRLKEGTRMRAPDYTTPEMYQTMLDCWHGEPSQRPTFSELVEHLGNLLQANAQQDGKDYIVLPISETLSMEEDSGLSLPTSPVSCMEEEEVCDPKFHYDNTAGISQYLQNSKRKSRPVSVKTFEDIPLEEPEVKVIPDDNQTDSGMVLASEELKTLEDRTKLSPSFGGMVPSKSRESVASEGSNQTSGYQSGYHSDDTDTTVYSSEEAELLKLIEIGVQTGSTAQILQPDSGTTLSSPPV

[3] = biological target: T4, Vascular endothelial growth factor receptor 1 (Homo sapiens, UniProt P17948); assay: Inhibition of recombinant GST-tagged VEGFR1 expressed in Sf9 insect cells at 1 uM after 120 mins by Kinase-Glo assay
T4 sequence (P17948 whole entry, the tested form may be a part): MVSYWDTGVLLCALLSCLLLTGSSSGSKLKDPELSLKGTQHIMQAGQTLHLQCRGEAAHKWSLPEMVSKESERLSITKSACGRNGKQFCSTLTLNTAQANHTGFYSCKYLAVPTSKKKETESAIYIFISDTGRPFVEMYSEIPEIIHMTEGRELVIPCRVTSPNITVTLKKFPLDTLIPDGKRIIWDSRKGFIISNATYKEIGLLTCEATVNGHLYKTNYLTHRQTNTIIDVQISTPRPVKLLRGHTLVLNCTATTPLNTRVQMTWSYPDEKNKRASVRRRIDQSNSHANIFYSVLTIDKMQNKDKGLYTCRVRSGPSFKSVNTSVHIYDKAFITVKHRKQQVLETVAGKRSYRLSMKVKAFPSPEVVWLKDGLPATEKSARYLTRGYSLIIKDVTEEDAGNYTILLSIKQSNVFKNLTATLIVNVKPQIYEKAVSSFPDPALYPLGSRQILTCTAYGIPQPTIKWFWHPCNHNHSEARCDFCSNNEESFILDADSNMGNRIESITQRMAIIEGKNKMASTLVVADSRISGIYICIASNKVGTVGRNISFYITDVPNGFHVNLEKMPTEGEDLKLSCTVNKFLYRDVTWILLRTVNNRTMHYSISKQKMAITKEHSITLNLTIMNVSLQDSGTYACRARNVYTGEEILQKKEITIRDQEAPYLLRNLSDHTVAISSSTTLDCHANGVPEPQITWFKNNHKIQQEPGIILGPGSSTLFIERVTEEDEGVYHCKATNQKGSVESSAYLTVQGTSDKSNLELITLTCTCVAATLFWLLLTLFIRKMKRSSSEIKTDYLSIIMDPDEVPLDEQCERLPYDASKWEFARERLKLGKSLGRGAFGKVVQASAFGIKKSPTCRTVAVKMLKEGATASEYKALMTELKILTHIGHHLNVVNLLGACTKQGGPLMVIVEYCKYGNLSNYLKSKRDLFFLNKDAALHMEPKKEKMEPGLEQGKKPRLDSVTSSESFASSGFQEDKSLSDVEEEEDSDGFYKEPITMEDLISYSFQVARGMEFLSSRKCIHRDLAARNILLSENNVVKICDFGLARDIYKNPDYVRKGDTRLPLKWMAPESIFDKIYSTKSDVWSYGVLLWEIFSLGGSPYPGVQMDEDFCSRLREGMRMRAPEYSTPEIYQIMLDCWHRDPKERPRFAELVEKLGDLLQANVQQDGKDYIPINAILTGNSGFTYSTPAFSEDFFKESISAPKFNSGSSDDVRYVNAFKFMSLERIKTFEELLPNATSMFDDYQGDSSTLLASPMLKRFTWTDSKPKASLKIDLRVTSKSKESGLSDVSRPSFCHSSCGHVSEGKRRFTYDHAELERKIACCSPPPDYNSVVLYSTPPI

[4] = Ratio GI50 for human MOLM13 cells to IC50 for GST-tagged FLT3 expressing wild type kinase domain; type: functional, MOLM-13
[5] = biological target: T4, Vascular endothelial growth factor receptor 1; assay: Inhibition of recombinant GST-tagged VEGFR1 expressed in Sf9 insect cells after 120 mins by Kinase-Glo assay
Summary of the method: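 GST-VEGFR1 (R781–I1338) or GST-VEGFR2 (V789–V1356) kinase domain, 50–100 ng, from Sf9 cells. Read-out was Kinase-Glo Plus luminescence.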

[6] = biological target: T3, Vascular endothelial growth factor receptor 2; assay: Inhibition of recombinant GST-tagged VEGFR2 expressed in Sf9 insect cells at 1 uM after 120 mins by Kinase-Glo assay
MOLT-4 = assay: Antiproliferation activity against human MOLT4 after 72 hrs by MTS method; type: functional; conditions: MOLT-4, 72 h
U-937 = assay: Antiproliferation activity against human FLT3 gene-deficient U937 cells after 72 hrs by MTS method; type: functional; conditions: U-937, 72 h
[7] = Antiproliferation activity against human RS4:11 cells expressing wild type FLT3 after 72 hrs by MTS method; type: functional; conditions: RS4-11, 72 h
K562 = assay: Antiproliferation activity against human K562 cells expressing wild type BCR/ABL after 72 hrs by MTS method; type: functional; conditions: K562, 72 h
MV4-11 = assay: Antiproliferation activity against FLT3/ITD harboring human MV4-11 cells after 72 hrs by MTS method; type: functional; conditions: MV4-11, 72 h

GI50 (MOLM-13) [nM]	IC50 [1] [nM]	IC50 (Aurora kinase A) [nM]	IC50 [2] [nM]	inhibition [3] [%]	IC50 [5] [nM]	inhibition [6] [%]	GI50 (MOLT-4) [nM]	GI50 (U-937) [nM]	GI50 (K562) [nM]	GI50 (MV4-11) [nM]	SMILES	Ratio [4]	GI50 [7] [nM]
67	350	220	560	52							O=C(Nc1cc(-c2cccc(NS(=O)(=O)c3ccccc3)c2)n[nH]1)c1ccc(CN2CCOCC2)cc1		
120	10	540	> 1000		> 1000						Cc1nc(Nc2cc(-c3cccc(NS(=O)(=O)c4ccccc4)c3)n[nH]2)cc(N2CCC(O)CC2)n1	12	
380	10	680			> 1000	55					Cc1nc(NCCCN2CCOCC2)cc(Nc2cc(-c3cccc(NS(=O)(=O)c4ccccc4)c3)n[nH]2)n1		
							6700	19000	> 20000	40	Cc1ccc(F)c(NC(=O)Nc2ccc(-c3cccc4[nH]nc(N)c34)cc2)c1 [LINIFANIB]		9200

Reference: ChEMBL document CHEMBL1806486, “Discovery and evaluation of 3-phenyl-1H-5-pyrazolylamine-based derivatives as potent, selective and efficacious inhibitors of FMS-like tyrosine kinase-3 (FLT3)” (Bioorg Med Chem, 2011)
